Assays:
[1] = tested on: Leishmania donovani; assay: Antileishmanial activity against Leishmania donovani MHOM/IN/95/9515 promastigotes assessed as inhibition of parasite growth incubated for 48 hrs by resazurin staining based analysis; format: functional, organism-based; conditions: MHOM/IN/95/9515, 48 h
[2] = tested on: Leishmania major; assay: Antileishmanial activity against Leishmania major IR-173 amastigote assessed as inhibition of parasite growth incubated for 72 hrs by resazurin staining based analysis; conditions: IR-173, 72 h
[3] = tested on: THP-1; assay: cells; format: functional, cell-based; conditions: Homo sapiens, THP-1, 72 h
[4] = in vitro; conditions: monkey, Vero cells
[5] = Selectivity index, ratio of IC50 for cytotoxicity against human THP-1 cells assessed as inhibition of cell growth to IC50 for antitrypanosomal activity against Trypanosoma cruzi trypomastigotes assessed as parasite growth inhibition; format: functional
[6] = Selectivity index, ratio of IC50 for cytotoxicity against human THP-1 cells assessed as inhibition of cell growth to IC50 for antileishmanial activity against Leishmania donovani MHOM/IN/95/9515 amastigote assessed as inhibition of parasite growth; format: functional
[7] = tested on: Leishmania donovani; assay: Selectivity index, ratio of IC50 for antileishmanial activity against Leishmania donovani MHOM/IN/95/9515 promastigotes assessed as inhibition of parasite growth to IC50 for antileishmanial activity against Leishmania donovani MHOM/IN/95/9515 amastigote assessed as inhibition of parasite growth; format: functional
[8] = tested on: Leishmania major; assay: Antileishmanial activity against Leishmania major IR-173 promastigotes assessed as inhibition of parasite growth incubated for 48 hrs by resazurin staining based analysis; format: functional, organism-based; conditions: IR-173, 48 h
Summary of the method: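 Logarithmic-phase promastigotes (1.25 × 10^6 cells per mL) grown in supplemented M199 with 10% FBS, pH 7.3–7.4, 26 °C. […] 48 h at 26 °C, then resazurin 24 h in the dark. Absorbance 570 minus 600 nm. IC50 by non-linear regression, mean ± SD of three biological replicates.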

[9] = in vitro; conditions: monkey, Vero cells; remark: listed apart in the source
[10] = tested on: Leishmania donovani; assay: Antileishmanial activity against Leishmania donovani MHOM/IN/95/9515 amastigote assessed as inhibition of parasite growth incubated for 72 hrs by resazurin staining based analysis; conditions: MHOM/IN/95/9515, 72 h
[11] = tested on: Trypanosoma cruzi; assay: Antitrypanosomal activity against Trypanosoma cruzi epimastigotes assessed as parasite growth inhibition incubated for 48 hrs by resazurin staining based analysis; format: functional, organism-based
[12] = in vitro; conditions: monkey, Vero cells; remark: listed apart in the source
[13] = tested on: Trypanosoma cruzi; assay: Antitrypanosomal activity against bloodstream Trypanosoma cruzi trypomastigotes infected in African green monkey Vero cells assessed as parasite growth inhibition incubated for 48 hrs by resazurin assay
[14] = Selectivity index, ratio of IC50 for cytotoxicity against African green monkey Vero cells assessed as inhibition of cell growth to IC50 for antitrypanosomal activity against Trypanosoma cruzi epimastigotes assessed as parasite growth inhibition; format: toxicity, cell-based; conditions: read-out: Ratio IC50
[15] = tested on: Trypanosoma cruzi; assay: Selectivity index, ratio of IC50 for antitrypanosomal activity against Trypanosoma cruzi epimastigote assessed as parasite growth inhibition to IC50 for antitrypanosomal activity against Trypanosoma cruzi trypomastigotes assessed as parasite growth inhibition; format: functional
[16] = Selectivity index, ratio of IC50 for cytotoxicity against African green monkey Vero cells assessed as inhibition of cell growth to IC50 for antitrypanosomal activity against Trypanosoma cruzi trypomastigotes assessed as parasite growth inhibition; format: toxicity, cell-based; conditions: read-out: Ratio IC50
[17] = in vitro; conditions: monkey, Vero cells; remark: listed apart in the source
[18] = tested on: Leishmania major; assay: Selectivity index, ratio of IC50 for antileishmanial activity against Leishmania major IR-173 promastigotes assessed as inhibition of parasite growth to IC50 for antileishmanial activity against Leishmania major IR-173 amastigote assessed as inhibition of parasite growth; format: functional

Row | Structure (SMILES) | IC50 [3] [µM] | IC50 [11] [µM] | IC50 [13] [µM] | IC50 [1] [µM] | IC50 [2] [µM] | selectivity ratio [4] | Ratio IC50 [5] | Ratio IC50 [6] | Ratio IC50 [7] | IC50 [8] [µM] | selectivity ratio [9] | IC50 [10] [µM] | selectivity ratio [12] | selectivity ratio [14] | Ratio IC50 [15] | selectivity ratio [16] | selectivity ratio [17] | Ratio IC50 [18]
1 | O=[N+]([O-])c1ccc(/C=N/N=C/c2ccco2)cc1 | – | > 10 | > 10 | > 10 | > 10 | – | – | – | – | > 10 | – | > 10 | – | – | – | – | – | –
2 | O=C1OCCN1/N=C/c1ccc([N+](=O)[O-])o1 [FURAZOLIDONE] | – | – | – | 0.28 | 5.61 | – | – | – | – | 0.34 | – | 2.7 | – | – | – | – | – | –
3 | O=[N+]([O-])c1ccc(/C=N/N=C/c2ccc(OCc3ccccc3)cc2)o1 | > 100 | 95.2 | > 10 | 1.61 | > 10 | 222 | – | 400 | 6.44 | 0.45 | 400 | 0.25 | 62 | 1 | – | – | – | –
4 | O=Cc1ccc([N+](=O)[O-])o1 | 80.9 | > 10 | > 10 | > 10 | 5.6 | 2 | – | 30 | – | 7.94 | – | 2.68 | – | – | – | – | 3 | 1.42
5 | C(=N\N=C\c1ccco1)/c1ccc(OCc2ccccc2)cc1 | – | > 10 | > 10 | > 10 | > 10 | – | – | – | – | > 10 | – | > 10 | – | – | – | – | – | –
6 | O=[N+]([O-])c1ccc(/C=N/N=C/c2ccc(Br)cc2)o1 | > 100 | 46.1 | > 10 | 3.56 | 0.63 | 133 | – | 16 | 0.56 | 0.75 | 16 | 6.41 | 28 | 2 | – | – | 159 | 1.19
7 | O=[N+]([O-])c1ccc(/C=N/N=C/c2ccc(OCc3ccccc3)cc2)s1 | > 100 | – | – | – | > 10 | 23 | – | – | – | 4.39 | – | – | – | – | – | – | – | –
8 | COc1ccc(/C=N/N=C/c2ccc([N+](=O)[O-])o2)cc1 | > 100 | 4.92 | 6.14 | 1.16 | > 10 | 57 | 16 | 44 | 0.51 | 0.89 | 22 | 2.28 | 44 | 10 | 0.8 | 8 | – | –
9 | O=[N+]([O-])c1ccc(/C=N/N=C/c2ccc(F)cc2)s1 | > 100 | > 10 | 6.56 | 2 | > 10 | 26 | 15 | – | – | 3.79 | – | > 10 | 50 | – | – | 15 | – | –

More lines, in order of falling IC50 [13], values ahead:

Row | IC50 [3] [µM] | IC50 [11] [µM] | IC50 [13] [µM] | Structure (SMILES) | IC50 [1] [µM] | IC50 [2] [µM] | selectivity ratio [4] | Ratio IC50 [5] | Ratio IC50 [6] | Ratio IC50 [7] | IC50 [8] [µM] | selectivity ratio [9] | IC50 [10] [µM] | selectivity ratio [12] | selectivity ratio [14] | Ratio IC50 [15] | selectivity ratio [16] | selectivity ratio [17] | Ratio IC50 [18]
10 | > 100 | – | 4.79 | O=C(Cn1ccnc1[N+](=O)[O-])NCc1ccccc1 [BENZNIDAZOLE] | – | – | – | 21 | – | – | – | – | – | – | – | – | 21 | – | –
11 | > 100 | 3.69 | 4.04 | Cc1ccc(/C=N/N=C/c2ccc([N+](=O)[O-])o2)cc1 | 0.76 | > 10 | 238 | 25 | – | – | 0.42 | – | > 10 | 132 | 27 | 0.91 | 25 | – | –
12 | > 100 | 2.41 | 3.05 | O=[N+]([O-])c1ccc(/C=N/N=C/c2ccc(Cl)cc2)o1 | 0.67 | 2.47 | 238 | 33 | – | – | 0.42 | – | > 10 | 149 | 41 | 0.79 | 33 | 40 | 0.17
13 | 22.9 | > 10 | 3.04 | O=[N+]([O-])c1ccc(/C=N/N=C/c2ccc(O)cc2)s1 | 1.66 | > 10 | 15 | 8 | 67 | 4.88 | 2.22 | 97 | 0.34 | 20 | – | – | 11 | – | –
14 | > 100 | 9.21 | 2.5 | O=[N+]([O-])c1ccc(/C=N/N=C/c2ccccc2)s1 | 0.93 | > 10 | 29 | 40 | 14 | 0.13 | 1.43 | 6 | 7.26 | 45 | 5 | 3.68 | 17 | – | –
15 | > 100 | 7.66 | 2.31 | O=[N+]([O-])c1ccc(/C=N/N=C/c2ccccc2)o1 | 1.45 | > 10 | 14 | 42 | – | – | 1.19 | – | > 10 | 11 | 2 | 3.32 | 7 | – | –
16 | > 100 | 7.83 | 2.23 | NC(=O)N/N=C/c1ccc([N+](=O)[O-])o1 [NITROFURAZONE] | 1.85 | > 10 | 54 | 45 | – | 1.09 | 1.85 | 59 | 1.69 | 54 | 13 | 3.5 | 45 | – | –
17 | 63.4 | 3.56 | 1.95 | O=[N+]([O-])c1ccc(/C=N/N=C/c2ccc(F)cc2)o1 | 1.18 | 3.69 | 65 | 51 | – | – | 0.73 | – | > 10 | 40 | 13 | 1.83 | 24 | 13 | 0.2
18 | 46.2 | 7.3 | 1.74 | O=[N+]([O-])c1ccc(/C=N/N=C/c2ccc(O)cc2)o1 | 1.02 | > 10 | 29 | 27 | 17 | 0.38 | 0.64 | 7 | 2.7 | 18 | 3 | 4.2 | 11 | – | –
19 | 26.7 | > 10 | 1.62 | O=Cc1ccc([N+](=O)[O-])s1 | 5.07 | > 10 | 3 | 16 | – | – | 3.75 | – | > 10 | 2 | – | – | 8 | – | –
20 | 16.8 | 2.63 | 0.78 | O=[N+]([O-])c1ccc(/C=N/N=C/c2ccc([N+](=O)[O-])o2)cc1 | 0.7 | 7.9 | 17 | 21 | 32 | 1.32 | 0.7 | 22 | 0.53 | 17 | 4 | 3.37 | 15 | 1 | 0.09

Source: ChEMBL document CHEMBL5329184, “Design, synthesis, electrochemistry and anti-trypanosomatid hit/lead identification of nitrofuranylazines” (RSC Med Chem, 2023)
